Source: PubChem BioAssay
T cell modulator – modulators of CD8 T cell-vesicle binding, primary screen, mouse 2C CD8+ T cells, flow cytometry | response (vesicle binding), % at 7 µM | 2C CD8+ T cell-vesicle binding; stronger effect = lower value | actives 0.068% (n = 330,000) | AID 2052, 2009;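 active means response, share of CD8 T cells binding vesicles, and their 90th percentile fluorescence all below set limits, cut at about 80% in these data, passing the limit was not always enough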;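 further: values below 100% mean blocked vesicle binding to the CD8+ T cells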
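Assay system: 2C TCR transgenic mouse naive CD8+ T cells, MACS-purified | Read-out: CD8+ gate FL2 mean fluorescence as % of same-row positive control | Signal: High-throughput flow cytometry with anti-B7-1 and anti-CD8 staining | Timing: Binding step 1.5 h, 37 °C, antibody labelling 20 min, ice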
rCAG RNA binder – binders of r(CAG) RNA repeats, primary screen, biochemical, fluorescence. actives 1.3% (n = 370,000). AID 651821, 2012. inhibition, % at 3 µM. r(CAG) RNA repeat, TO-PRO-1 dye displacement fluorescence;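 active means inhibition above the plate cutoff, the mean of all test compounds on that plate plus 3 SD, cut at about 35% in these data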;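 further: higher means more dye released from RNA so lower well fluorescence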
Exocytosis inh – LAMP-1 surface exposure blockers, TALL-104 cells – cell-based, flow cytometry, MLPCN library, primary screen | actives 0.66% (n = 360,000) | TALL-104 LAMP-1 surface exposure; cells stimulated with thapsigargin and PMA | inhibition, % at 10 µM | AID 651702, 2012;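 active means inhibition above about 55%, limit read from the data; inconclusive means no clear call, values can overlap the other calls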
V-ATPase pH – regulators of yeast V-ATPase proton pumping, primary screen, pHLuorin cytosolic pH fluorescence. S. cerevisiae. actives 0.37% (n = 350,000). AID 504577, 2011. response, % at 10 µM; in the data active means response mostly above about 7.3%, no sharp cut-off; inactive means mostly below about 5.4%; further: actives read high
MPTP inh – mitochondrial permeability transition pore inhibitors, primary screen, biochemical, isolated mouse mitochondria, absorbance. Ca2+ swelling absorbance, 30 min. inhibition, % at 10 µM. actives 1.4% (n = 360,000);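 active means inhibition of 50% or more, scaled per plate between neutral and stimulator controls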
B2AR ag – beta2AR agonists driving receptor internalization, primary screen, cell-based, FAP fluorogen, flow cytometry; actives 0.43% (n = 340,000); response, % (test concentration not listed); Am2.2-beta2AR cells;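 active means response above a set limit, near 3 SD of response in nonfluorescent compounds, cut at about 42% in these data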
Target sequence (P07550 whole entry, looked up): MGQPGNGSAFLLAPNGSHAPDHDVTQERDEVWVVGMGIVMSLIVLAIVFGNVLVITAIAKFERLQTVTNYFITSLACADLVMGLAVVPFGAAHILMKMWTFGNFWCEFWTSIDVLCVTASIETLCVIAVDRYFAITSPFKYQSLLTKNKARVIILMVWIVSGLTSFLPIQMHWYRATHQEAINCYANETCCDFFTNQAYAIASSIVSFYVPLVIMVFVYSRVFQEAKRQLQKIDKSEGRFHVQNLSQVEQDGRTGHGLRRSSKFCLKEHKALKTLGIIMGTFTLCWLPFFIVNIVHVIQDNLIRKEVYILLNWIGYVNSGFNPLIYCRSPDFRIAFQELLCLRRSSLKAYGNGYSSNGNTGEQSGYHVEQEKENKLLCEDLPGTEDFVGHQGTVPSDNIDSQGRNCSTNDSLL
Rh123 counter – fluorescence retest of MPTP screen hits in isolated mitochondria, single concentration. shares compounds with MPTP inh. membrane potential, Rhodamine 123 fluorescence. inhibition, % at 10 µM. actives 78% (n = 5,000). AID 624504, 2012; in the data active means inhibition above about 22%
MPTP abs DR – mitochondrial permeability transition pore inhibitors, dose response, biochemical, absorbance, uHTS hits; shares compounds with MPTP inh; isolated mitochondria swelling; IC50, µM; actives 58% (n = 780); in the data active means IC50 below about 20 µM
MPTP cs DR – fluorescent counter-screen in isolated mitochondria, dose response, counter-screen for MPTP inhibitor project, biochemical, fluorescence, uHTS hits | isolated mitochondria counterscreen, fluorescence read-out | shares compounds with MPTP inh | IC50, µM | actives 49% (n = 780); in the data active means IC50 below about 80 µM
A number is an active result; – = inactive; ? = inconclusive; · = no result shown. Sampled rows, rich in hits. Any-hit rate of the full collection: about 3.8%.

SMILES	T cell modulator	rCAG RNA binder	Exocytosis inh	V-ATPase pH	MPTP inh	B2AR ag	Rh123 counter	others
CCCCc1c(-c2ccccc2OC)ncn1Cc1ccccc1C	·	–	·	·	·	·	·
CCN(CC)S(=O)(=O)c1ccc(N2CCN(c3ccccc3OC)CC2)c(N)c1	–	–	–	–	108	–	98
Cc1ccc(NC(=O)NCc2ccncc2)cc1Cl	–	–	–	–	63	–	79
O=C(Nc1cccc(S(=O)(=O)N2CCCCCC2)c1)c1cc(=O)c2ccccc2o1	–	–	–	–	52	–	64
O=C1/C(=C/c2ccccn2)SC(=S)N1c1ccc(O)cc1	–	–	–	–	–	–	·
N#C/C(=C(/O)c1ccccc1F)c1nc2cc(C(F)(F)F)ccc2s1	–	–	–	–	95.7	–	92.0
CCCCCCNC(=O)Nc1ccccc1	–	–	–	–	–	–	·
O=C(c1ccc2c(=O)n(C3CCCC3)c(=S)[nH]c2c1)N1CCc2ccccc21	–	–	–	–	80	–	69
CCOC(=O)c1cnc2ccc(OCC)cc2c1N1CCN(c2ccccc2OC)CC1	–	·	–	–	–	–	·
COc1ccc(-c2cc(-c3nnc(SCC(=O)Nc4cccc(Cl)c4C)n3N)[nH]n2)cc1	·	–	·	·	·	·	·
CS(=O)(=O)N[C@@H]1C[C@@H]2O[C@@H](CO)CC[C@@H]2O[C@@H]1CCc1ccc(-c2ccccc2F)cc1	·	–	·	·	·	·	·
CCN(CC)CCOC(=O)c1ccc(NC(=O)CCCN2C(=O)S/C(=C/c3ccc(OC)cc3)C2=S)cc1	–	·	–	–	61	–	–
Cc1cc(N2CCN(C(=O)OC(C)(C)C)C[C@H]2C)ccc1N1CCS(=O)(=O)CC1	·	–	·	·	·	·	·
COC(=O)[C@]12C[C@H](CC(=O)NCc3cccc4ccccc34)C(=O)N(Cc3ccc4c(c3)OCO4)C1=C[C@H](C(C)C)O[C@@H]2C1CC1	·	–	·	·	·	·	·
N#Cc1cc(C(=O)c2cc(Br)ccc2O)cn(C2CCCCC2)c1=O	–	–	–	–	94	–	82
Cc1cccc(NC(=O)C(C)OC(=O)c2ccccc2NS(=O)(=O)c2cc(C)c(C)c([N+](=O)[O-])c2)c1 (stereo not drawn)	–	–	–	–	93	–	65
COC(=O)[C@]12C[C@H](CC(=O)N3CCN(C(=O)C4CC4)CC3)C(=O)N(Cc3ccc(Cl)cc3Cl)C1=C[C@H](C1CCCC1)O[C@@H]2C	·	–	·	·	·	·	·
CC(=O)N1c2cc(S(=O)(=O)Nc3c(C)n(C)n(-c4ccccc4)c3=O)c(Br)cc2CC1C (stereo not drawn)	·	–	·	·	·	·	·
CCCCC(Nc1ncnc2ccccc12)C(=O)O (stereo not drawn)	–	–	–	–	–	–	·
CCCC(=O)OC12CCCN(C1)/C(=C/c1cccc(N(C)C)c1)C2 (stereo not drawn)	·	–	·	·	·	·	·
CCN(CC)C(=O)CC[C@@H]1CC[C@]2(CCCN(S(=O)(=O)c3ccccc3)C2)O1	·	–	·	·	·	·	·
C=CCc1cc(Cl)ccc1OCCCNCCO	–	–	–	–	–	–	·
COc1cccc(NC(=O)Nc2ccc3nsnc3c2)c1	–	–	–	–	93.1	–	86.6
O=S(=O)(Nc1ccc(O)c(Sc2nc3ccccc3s2)c1)c1ccc(F)cc1	–	–	–	–	78	–	55
O=C(Nc1cc(S(=O)(=O)Nc2ccccc2Cl)ccc1O)c1sc2cc(Cl)ccc2c1Cl	–	–	–	–	94	–	–
SMILES	T cell modulator	rCAG RNA binder	Exocytosis inh	V-ATPase pH	MPTP inh	B2AR ag	Rh123 counter	others
CN(c1ccccc1)S(=O)(=O)c1nnc(NC(=O)c2ccco2)s1	–	–	–	–	–	–	·
COc1ccc(-c2cn3c(C)c(C(=O)Nc4cccc(NC(C)=O)c4)sc3n2)cc1	–	–	–	–	79.7	–	23.5
Cc1ccc(S(=O)(=O)N2CCCCC2)cc1NC(=O)Nc1ccc(Cl)cc1Cl	–	–	–	–	85	–	29
O=C(NC(NC1CCS(=O)(=O)C1)C(Cl)(Cl)Cl)c1ccc(Br)cc1 (stereo not drawn)	–	–	–	–	91	–	102
Cc1ccc2nc(NC(=O)C3CCN(S(=O)(=O)c4cc([N+](=O)[O-])ccc4Cl)CC3)sc2c1	–	–	–	–	97	–	69
COC(=O)[C@]12C[C@H](CC(=O)N3CCCC3)C(=O)N(CCC3=CCCCC3)C1=C[C@H](C(C)C)O[C@@H]2C1CC1	·	–	·	·	·	·	·
S=C(NCCc1ccccc1)Nc1cccc2cnccc12	–	–	–	–	86	–	85
CC1(C(=O)NS(=O)(=O)c2ccc(F)cc2F)CCN1C(=O)Cc1ccccc1 (stereo not drawn)	·	–	–	·	–	·	·
O[C@@H](c1cc(C(F)(F)F)nc2c(C(F)(F)F)cccc12)[C@H]1CCCCN1	–	–	–	–	97.4	–	–
CCCCCCCCCc1nc2sc3c(c2c(=O)n1NC(=O)c1ccc([N+](=O)[O-])cc1)CC(C)(C)OC3	–	–	–	–	98	–	64
Cc1cccc(C(=O)NC(=S)NNC(=O)COc2c(C)cccc2C)c1	–	–	–	–	87	–	–	MPTP abs DR=6.7;MPTP cs DR=39
COc1ccc(C2=CC(=O)N(Nc3ccccc3)C2=O)cc1	–	–	–	·	61.3	·	–
CC(NC(=O)Nc1ccc(Cl)c(Cl)c1)C(c1ccccc1)N1CCOCC1 (stereo not drawn)	–	–	–	–	89	–	95
COc1ccc(-c2noc(CSc3nc(N)cc(=O)[nH]3)n2)cc1	–	–	–	–	74	–	45
O=C(COC(=O)CCS(=O)(=O)c1ccccc1)Nc1cc(S(=O)(=O)N2CCCCC2)ccc1Cl	–	–	–	–	–	–	·
CCCCN1C(=O)c2ccc(C(=O)Nc3ccc(C)c(S(=O)(=O)N(C)C)c3)cc2C1=O	–	–	–	–	69	–	69
Cc1cc(NC(=O)CSc2ccc3nnc(CCNC(=O)c4ccccc4)n3n2)no1	–	–	–	–	–	–	·
CC(C)NC(=O)c1ccc2c(=O)n(C3CCCC3)c(=S)[nH]c2c1	–	–	–	–	–	–	·
N=c1n(CCO)c2ccccc2n1Cc1ccc(Cl)cc1	–	–	–	–	89	–	–	MPTP abs DR=13;MPTP cs DR=48
COC1=C[C@H](C(=O)NCCNC(C)=O)[C@@]2(C)Cc3ccccc3[C@H]2CC1=O	·	–	·	·	·	·	·
Nc1ccc2c(c1)C(=NO)c1cc([N+](=O)[O-])ccc1-2	·	–	–	–	–	–	·
CCc1ccccc1NC(=O)Nc1cccc(F)c1	–	–	–	–	75.7	–	80.8
Cc1ccc(C2c3[nH]c4ccccc4c3C[C@H]3C(=O)N(c4ccccc4C(=O)N4CCC(C(=O)O)CC4)C(=O)N23)cc1 (stereo partly drawn)	–	–	–	–	–	–	·
CCOc1ccc(-n2c(C)cc(/C=C3/C(=N)N4C(=NC3=O)SN=C4S(C)(=O)=O)c2C)cc1	–	–	–	–	76	–	28
CCN1Cc2nnn(Cc3ccccc3)c2-c2cc(N3CCCC3)ccc2S1(=O)=O	·	–	·	·	·	·	·
Cc1ccc(NC(=O)Cc2ccc(F)cc2)c(S(=O)(=O)N2CCOCC2)c1	·	–	·	·	·	·	·
